Test results: ChEMBL document CHEMBL2046298, “Lead optimization of purine based orally bioavailable Mps1 (TTK) inhibitors” (Bioorg Med Chem Lett, 2012)

Columns and labels:
[1] = Apparent permeability of the compound by PAMPA; type: ADME
[2] = Plasma concentration in CD-1 mouse at 10 mg/kg, po measured at 4 hrs; type: ADME, organism-based; set-up: dose 10 mg/kg, route oral
Outline: (§1)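 Abbreviated PK screen: CD-1 mice dosed orally at 10 mg/kg in DMA/PEG 400 solution; plasma levels determined at 4 and 8 h post-dose.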

[3] = Plasma concentration in CD-1 mouse at 10 mg/kg, po measured at 8 hrs; type: ADME, organism-based; set-up: dose 10 mg/kg, route oral; outline: as §1
[4] = AUC in CD-1 mouse at 10 mg/kg, po; type: ADME, organism-based; set-up: dose 10 mg/kg, route oral; conditions: plasma
Outline: (§2)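 CD-1 mice given 10 mg/kg orally in a DMA/PEG 400 solution formulation; matched IV arm at 2.5 mg/kg in DMA/PEG 400 for %F.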

[5] = Cmax in CD-1 mouse at 10 mg/kg, po; type: ADME, organism-based; set-up: dose 10 mg/kg, route oral; conditions: in vivo; outline: as §2
[6] = Oral bioavailability in CD-1 mouse at 10 mg/kg; type: ADME, organism-based; conditions: in vivo; outline: as §2

| Papp [1] | concentration at 4 h [2] | concentration at 8 h [3] | AUC [4] | Cmax [5] | bioavailability [6] | Compound |
| --- | --- | --- | --- | --- | --- | --- |
| impermeable | – | – | – | – | – | COc1cc(N2CCN(C(=O)N3CCN(C)CC3)CC2)ccc1Nc1nc(NC2CCCCC2)c2[nH]cnc2n1 |
| – | 180 ng/mL | 39.9 ng/mL | 547 ng·h/mL | 300 nM | 6.9% | COc1cc(N2CCC(CC(=O)N3CCN(C)CC3)CC2)ccc1Nc1nc(NC2CCCCC2)c2[nH]cnc2n1 |
| impermeable | – | – | – | – | – | COc1cc(N2CCN(C(=O)N3CCC(O)C3)CC2)ccc1Nc1nc(NC2CCCCC2)c2nc[nH]c2n1 (stereo not drawn) |
| – | 138 ng/mL | 69.2 ng/mL | 1770 ng·h/mL | 1800 nM | 36% | COc1cc(N2CCC(CC(=O)N3CCCC3)CC2)ccc1Nc1nc(NC2CCCCC2)c2nc[nH]c2n1 |
| – | 66.3 ng/mL | 2.9 ng/mL | – | – | – | COc1cc(N2CCN(Cc3ccccn3)CC2)ccc1Nc1nc(NC2CCCCC2)c2nc[nH]c2n1 |
| – | 105 ng/mL | 44.2 ng/mL | 1710 ng·h/mL | 2600 nM | 31% | COc1cc(N2CCC(N3CCOCC3)CC2)ccc1Nc1nc(NC2CCCCC2)c2nc[nH]c2n1 |
| – | – | – | – | – | 20% | Cc1cc(N2CCOCC2)ccc1Nc1nc(NC2CCCCC2)c2nc[nH]c2n1 |
| – | 16.7 ng/mL | 1.68 ng/mL | – | – | – | COc1cc(N2CCC(C(=O)N3CCOCC3)CC2)ccc1Nc1nc(NC2CCCCC2)c2nc[nH]c2n1 |
| – | 435 ng/mL | 187 ng/mL | 10700 ng·h/mL | 2600 nM | > 83% | COc1cc(N2CCC(CN3CCOCC3)CC2)ccc1Nc1nc(NC2CCCCC2)c2nc[nH]c2n1 |
| – | 156 ng/mL | 17.5 ng/mL | 1730 ng·h/mL | 1000 nM | 17.9% | COc1cc(N2CCN(S(=O)(=O)CCCN3CCOCC3)CC2)ccc1Nc1nc(NC2CCCCC2)c2nc[nH]c2n1 |
| – | 97 ng/mL | 20.9 ng/mL | 1650 ng·h/mL | 1400 nM | 23.1% | COc1cc(N2CCC(CC(=O)N3CCOCC3)CC2)ccc1Nc1nc(NC2CCCCC2)c2nc[nH]c2n1 |
| impermeable | – | – | – | – | – | COc1cc(N2CCC(CC(=O)N3CCC(N(C)C)C3)CC2)ccc1Nc1nc(NC2CCCCC2)c2nc[nH]c2n1 (stereo not drawn) |
